According to ChEMBL document CHEMBL2331340, “Novel antitumor indolizino[6,7-b]indoles with multiple modes of action: DNA cross-linking and topoisomerase I and II inhibition” (J Med Chem, 2013):
pIC50: −log10 of the molar value. Active and inactive are the calls of the source. No cut-off for these calls is given here.

Experiments:
Mus musculus [1] = experiment: Toxicity in nude mouse xenografted with human HT-29 cells assessed as body weight loss at 60 mg/kg, iv tid administered 2 days measured for 20 days; assay type: organism-based; design: dose 60 mg/kg, route intravenous; conditions: in vivo, 480 h
A549 [2] = experiment: Antitumor activity against human A549 cells xenografted in nude mouse assessed as tumor growth inhibition at 60 mg/kg, iv tid administered 2 days measured on day 20 relative to vehicle-treated control; assay type: functional; conditions: read-out: TGI
[3] = biological target: T1, DNA topoisomerase 1 (Homo sapiens) (UniProt P11387); experiment: Inhibition of DNA topoisomerase 1 (unknown origin)-mediated relaxation of supercoiled pHOT DNA at 25 to 100 uM after 30 to 45 mins by agarose gel electrophoresis
T1 sequence (whole entry): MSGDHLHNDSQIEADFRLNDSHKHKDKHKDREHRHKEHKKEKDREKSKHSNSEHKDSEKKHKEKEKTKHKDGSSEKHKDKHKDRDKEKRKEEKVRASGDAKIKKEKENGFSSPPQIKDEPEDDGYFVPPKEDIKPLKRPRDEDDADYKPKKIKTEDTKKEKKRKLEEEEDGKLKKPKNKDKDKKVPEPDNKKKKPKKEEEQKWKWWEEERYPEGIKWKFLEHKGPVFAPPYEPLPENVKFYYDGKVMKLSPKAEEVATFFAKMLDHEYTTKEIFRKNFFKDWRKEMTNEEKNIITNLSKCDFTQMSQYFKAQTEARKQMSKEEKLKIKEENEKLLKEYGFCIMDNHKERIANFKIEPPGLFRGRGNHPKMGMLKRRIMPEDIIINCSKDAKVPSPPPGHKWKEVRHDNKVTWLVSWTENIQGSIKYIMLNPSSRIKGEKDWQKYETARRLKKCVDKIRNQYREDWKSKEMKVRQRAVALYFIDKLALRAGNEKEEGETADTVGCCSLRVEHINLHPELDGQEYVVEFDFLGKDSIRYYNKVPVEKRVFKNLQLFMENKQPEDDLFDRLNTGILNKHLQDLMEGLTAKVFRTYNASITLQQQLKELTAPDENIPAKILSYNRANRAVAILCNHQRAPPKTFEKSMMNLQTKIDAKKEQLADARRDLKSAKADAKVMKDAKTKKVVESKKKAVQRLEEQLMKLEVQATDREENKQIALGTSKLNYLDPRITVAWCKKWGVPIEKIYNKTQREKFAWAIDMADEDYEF
In short: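 Supercoiled pHOT DNA (200 ng) and compound in 10 mM Tris-HCl pH 7.9 with 1 mM EDTA at 37 °C. Reaction started with 1 unit topo I, run 30−45 min, stopped with 10% SDS. Products separated on 1% agarose at 50 V for 90 min and stained with ethidium bromide.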

HT-29 [4] = experiment: Antitumor activity against human HT-29 cells xenografted in nude mouse assessed as tumor growth inhibition at 60 mg/kg, iv tid administered 2 days measured on day 22; assay type: functional, organism-based; design: dose 60 mg/kg
HT-29 [5] = experiment: Antitumor activity against human HT-29 cells xenografted in nude mouse assessed as tumor growth inhibition at 60 mg/kg, iv tid administered 2 days measured on day 20; assay type: functional, organism-based; design: dose 60 mg/kg
Mus musculus [6] = experiment: Toxicity in nude mouse xenografted with human A549 cells assessed as body weight loss at 60 mg/kg, iv tid administered 2 days measured for 20 days; assay type: organism-based; design: dose 60 mg/kg, route intravenous; conditions: in vivo, 480 h
Mus musculus [7] = experiment: Toxicity in nude mouse xenografted with human MX1 cells assessed as body weight loss at 35 mg/kg, iv qd administered 4 days measured for 20 days; assay type: organism-based; design: dose 35 mg/kg, route intravenous; conditions: in vivo, 480 h
PC-3 = experiment: Cytotoxicity against human PC3 cells after 72 hrs by Alamar blue assay; assay type: functional, cell-based; conditions: PC-3, 72 h
In short: (§1)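 Cells exposed to compound for 72 h, then Alamar blue added with a further 10−12 h at 37 °C and a spectrophotometric read. IC50 from six or seven concentrations by median-effect analysis; mean ± STDEV, n = 3. CL141T is a line derived from a patient lung tumor passaged as a SCID mouse xenograft.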

[8] = Cytotoxicity against human HEL299 cells; assay type: cell-based; conditions: HEL 299
MX1 [9] = experiment: Cytotoxicity against human MX1 cells after 72 hrs by SRB assay; assay type: functional, cell-based; conditions: MX1, 72 h
Escherichia coli = experiment: Induction of Escherichia coli pEGFP-N1 DNA interstrand cross-linking at 1 to 10 uM after 2 hrs by alkaline agarose gel shift assay
In short: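 Plasmid pEGFP-N1 DNA (1500 ng) incubated with compound at 1, 5 and 10 μM in 3 mM NaCl/1 mM sodium phosphate pH 7.4/1 mM EDTA, 2 h at 37 °C. DNA then BamHI-linearized, EtOH-precipitated, denatured in 0.5 N NaOH/10 mM EDTA, run on 0.8% alkaline agarose at 4 °C (18 V, 22 h), stained with ethidium bromide.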

[10] = Cell cycle arrest in human CL141T cells assessed as accumulation at G2/M phase at 2 x IC50 after 24 hrs by propidium iodide staining-based FACS flow cytometric analysis; assay type: functional
In short: (§2)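 CL141T cells treated at 0.5-, 1- and 2-fold IC50 for 24, 48 and 72 h. Cells fixed in ice-cold 70% EtOH, then stained with 4 μg/mL propidium iodide in PBS with 1% Triton X-100 and 0.1 mg/mL RNase A. Phase distribution from flow cytometry DNA histograms; sub-G1 fraction scored as well.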

[11] = Cytotoxicity against human OECM1 cells after 72 hrs by Alamar blue assay; assay type: functional, cell-based; conditions: OECM1, 72 h; in short: as §1
[12] = Cell cycle arrest in human CL141T cells assessed as accumulation at G2/M phase at 0.5 x IC50 to 1 x IC50 after 48 to 72 hrs by propidium iodide staining-based FACS flow cytometric analysis; assay type: functional; in short: as §2
HCT-116 = experiment: Cytotoxicity against human HCT116 cells after 72 hrs by Alamar blue assay; assay type: functional, cell-based; conditions: HCT-116, 72 h; in short: as §1
MX1 [13] = experiment: Antitumor activity against human MX1 cells xenografted in nude mouse assessed as tumor growth inhibition at 35 mg/kg, iv qd administered 4 days measured on day 20 relative to vehicle-treated control; assay type: functional; conditions: read-out: TGI
[14] = Resistance factor, ratio of IC50 for human KB-VIN10 cells to IC50 for human KB cells; assay type: functional
[15] = Cytotoxicity against human CL141T cells after 72 hrs by Alamar blue assay; assay type: functional, cell-based; in short: as §1
KB = experiment: Cytotoxicity against human KB cells after 72 hrs by Alamar blue assay
[16] = Cell cycle arrest in human CL141T cells assessed as accumulation at sub-G1 phase at 0.5 x IC50 to 2 x IC50 after 72 hrs by propidium iodide staining-based FACS flow cytometric analysis; assay type: functional; in short: as §2
CCRF-CEM = experiment: Cytotoxicity against human CCRF-CEM cells after 72 hrs by XTT assay; assay type: functional, cell-based
In short: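 CCRF-CEM T-ALL cells incubated with compound for 72 h. XTT with phenazine methosulfate then added for 6 h at 37 °C, absorbance read at 450 and 630 nm. IC50 from six or seven concentrations by median-effect analysis; mean ± STDEV, n = 3.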

[17] = Cytotoxicity against human KB-VIN10 cells after 72 hrs by Alamar blue assay; conditions: KB-VIN10, 72 h
[18] = Cell cycle arrest in human CL141T cells assessed as accumulation at S phase at 3.75 to 15 uM after 24 hrs by propidium iodide staining-based FACS flow cytometric analysis; assay type: functional; in short: as §2
[19] = Cell cycle arrest in human CL141T cells assessed as accumulation at S phase at 0.5 x IC50 after 24 hrs by propidium iodide staining-based FACS flow cytometric analysis; assay type: functional; in short: as §2
MX1 [20] = experiment: Antitumor activity against human MX1 cells xenografted in nude mouse assessed as tumor growth inhibition at 25 mg/kg, iv qd administered 3 days measured on day 20 relative to vehicle-treated control; assay type: functional; conditions: read-out: TGI
NCI-H460 [21] = experiment: Induction of apoptosis in human H460 cells assessed as increase in apoptotic cells at IC50 after 24 hrs by annexin V-FITC/propidium iodide staining-based FACS flow cytometric analysis (reference value: 4.1%); assay type: functional
NCI-H460 [22] = experiment: Induction of apoptosis in human H460 cells assessed as increase in cleaved caspase 7 expression at IC50 after 24 to 72 hrs by Western blotting analysis; assay type: functional, cell-based
In short: (§3)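 H460 cells treated at IC50 for 24 and 72 h. Lysate proteins separated by SDS-PAGE and blotted to nitrocellulose, blocked in 5% milk/PBST. Primary antibodies to caspase-3, caspase-7, PARP (full-length and cleaved) and β-actin applied for 1 h at room temperature or overnight at 4 °C; HRP secondary with ECL detection.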

[23] = Cytotoxicity against human H460 cells after 72 hrs by Alamar blue assay; assay type: functional, cell-based; conditions: NCI-H460, 72 h; in short: as §1
[24] = Cytotoxicity against human MES-SA/Dx5 cells after 72 hrs by Presto Blue assay; assay type: functional, cell-based; conditions: MES-SA/Dx5, 72 h
In short: (§4)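 MES-SA and doxorubicin-resistant MES-SA/dx5 cells exposed for 72 h, then PrestoBlue added for 3 h at 37 °C, absorbance read at 570 and 600 nm. IC50 by median-effect analysis of six or seven concentrations; mean ± STDEV of three to six independent experiments.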

MES-SA = experiment: Resistance factor, ratio of IC50 for human MES-SA/Dx5 cells to IC50 for human MES-SA cells; assay type: functional
NCI-H460 [25] = experiment: Induction of apoptosis in human H460 cells assessed as increase in cleaved caspase 3 expression at IC50 after 24 to 72 hrs by Western blotting analysis; assay type: functional, cell-based; in short: as §3
Mus musculus [26] = experiment: Toxicity in nude mouse xenografted with human MX1 cells assessed as body weight loss at 25 mg/kg, iv qd administered 3 days measured for 20 days; assay type: organism-based; design: dose 25 mg/kg, route intravenous; conditions: in vivo, 480 h
[27] = Cell cycle arrest in human CL141T cells assessed as accumulation at G1 phase at 1 x IC50 to 2 x IC50 after 24 hrs by propidium iodide staining-based FACS flow cytometric analysis; assay type: functional; in short: as §2
[28] = Cytotoxicity against human MES-SA cells after 72 hrs by Presto Blue assay; assay type: functional, cell-based; in short: as §4
A549 [29] = experiment: Cytotoxicity against human A549 cells after 72 hrs by Alamar blue assay; assay type: functional, cell-based; conditions: A549, 72 h; in short: as §1
NCI-H460 [30] = experiment: Induction of apoptosis in human H460 cells assessed as increase in cleaved PARP expression at IC50 after 24 to 72 hrs by Western blotting analysis; assay type: functional, cell-based; in short: as §3
NCI-H460 [31] = experiment: Induction of apoptosis in human H460 cells assessed as increase in apoptotic cells at IC50 after 72 hrs by annexin V-FITC/propidium iodide staining-based FACS flow cytometric analysis (reference value: 9.29%); assay type: functional
[32] = Cell cycle arrest in human CL141T cells assessed as accumulation at S phase at 1 x IC50 to 2 x IC50 after 24 hrs by propidium iodide staining-based FACS flow cytometric analysis; assay type: functional; in short: as §2
HT-29 [33] = experiment: Cytotoxicity against human HT-29 cells after 72 hrs by Alamar blue assay; assay type: functional, cell-based; conditions: HT-29, 72 h; in short: as §1

Activity (Escherichia coli) | SMILES | pIC50 (PC-3) | pIC50 [8] | Activity [10] | pIC50 [11] | Activity [12] | pIC50 (HCT-116) | Ratio IC50 [14] | pIC50 [15] | pIC50 (KB) | Activity [16] | pIC50 (CCRF-CEM) | pIC50 [17] | further results
– | CCc1c2c(nc3ccc(OC(=O)N4CCC(N5CCCCC5)CC4)cc13)-c1cc3c(c(=O)n1C2)COC(=O)[C@]3(O)CC [IRINOTECAN] | – | – | – | – | – | – | – | – | – | – | – | – | Activity (Mus musculus [1]): Toxic; inhibition in vivo at 60 mg/kg (A549 [2]): 50%; inhibition [3]: Active; TGI (HT-29 [4]): inactive; TGI (HT-29 [5]): Active; Activity (Mus musculus [6]): Toxic
Active | CC(C)NC(=O)OCc1c(COC(=O)NC(C)C)c(-c2ccc(F)cc2)n2c1Cc1c(n(C)c3ccccc13)C2 | 5.17 | 4.59 | inactive | 5.18 | Active | 5.22 | 1.1 | 5.13 | 4.85 | Active | 6.96 | 4.81 | Activity (Mus musculus [7]): Toxic; pIC50 (MX1 [9]): 5.66; inhibition in vivo at 35 mg/kg (MX1 [13]): > 99%; Activity [18]: Active
Active | CCn1c2c(c3ccccc31)Cc1c(CO)c(CO)c(C)n1C2 | 5.58 | 5.65 | inactive | 5.93 | Active | 5.77 | 0.62 | 6.10 | 5.83 | Active | 7.00 | 6.05 | Activity [19]: Active; inhibition in vivo at 25 mg/kg (MX1 [20]): > 99%; Activity (NCI-H460 [21]): 12.92%; Activity (NCI-H460 [22]): Active; pIC50 [23]: 6.14; pIC50 [24]: 6.62; Ratio IC50 (MES-SA): 0.6; Activity (NCI-H460 [25]): Active; Activity (Mus musculus [26]): Toxic; Activity [27]: Active; pIC50 [28]: 6.40; pIC50 (A549 [29]): 5.53; Activity (NCI-H460 [30]): Active; Activity (NCI-H460 [31]): 43.52%; Activity [32]: Active; pIC50 (HT-29 [33]): 5.21
